ABCB1 block: blocks JC-1 efflux by human ABCB1 transporter | CCRF-Adr cells, flow cytometry | inhibition, % at 6.6 µM | 0.067% of 190,000 active | P08183; in the data active means inhibition above about 40%;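 further: 0% = vehicle and 100% = reference inhibitor; higher value means more JC-1 retained so stronger ABCB1 efflux block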
MEKK3 PB1 HTS: MEKK3-MEK5 PB1 interaction, increase or decrease; bead-based flow cytometry, Alexa488-MEK5 binding to MEKK3; actives lie on both sides; 0 = blocked by unlabeled MEK5, 100 = vehicle; Q99759; 1.4% of 290,000 active; binding response (% of control), % at 10 µM;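 active means binding response more than 3 SD above or below the average of its plate-row segment, actives on both sides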;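 further: Alexa488 bead fluorescence after subtracting the streptavidin-only scavenger bead signal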
Target sequence (Q99759 whole entry, looked up): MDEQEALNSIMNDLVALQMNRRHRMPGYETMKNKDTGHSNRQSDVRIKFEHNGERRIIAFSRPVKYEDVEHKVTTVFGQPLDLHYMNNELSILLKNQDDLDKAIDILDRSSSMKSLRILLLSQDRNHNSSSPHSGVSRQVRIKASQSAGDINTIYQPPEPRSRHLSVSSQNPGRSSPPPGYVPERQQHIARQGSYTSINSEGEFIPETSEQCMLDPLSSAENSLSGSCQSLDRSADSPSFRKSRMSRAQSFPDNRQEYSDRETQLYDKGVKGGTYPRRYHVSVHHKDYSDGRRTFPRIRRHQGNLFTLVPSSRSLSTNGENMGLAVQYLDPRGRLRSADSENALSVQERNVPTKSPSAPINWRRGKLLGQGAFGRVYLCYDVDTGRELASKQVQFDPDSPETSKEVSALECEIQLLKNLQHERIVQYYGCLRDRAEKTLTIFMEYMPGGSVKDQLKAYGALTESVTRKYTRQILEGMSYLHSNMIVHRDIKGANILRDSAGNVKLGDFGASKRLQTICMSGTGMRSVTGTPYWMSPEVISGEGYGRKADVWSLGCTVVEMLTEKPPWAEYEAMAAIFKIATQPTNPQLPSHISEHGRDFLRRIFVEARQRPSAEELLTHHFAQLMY
MEKK2 mut-MEK5: signal of MEK5 binding to mutant human MEKK2 PB1 domain | bead flow cytometry, Alexa488-MEK5 binding to MEKK2 mutant | percent response, % at 10 µM | 0.35% of 290,000 active; in the data active means percent response above about 24%, passing the limit was not always enough
MEKK2wt PB1 HTS: raises or lowers MEK5 binding to wildtype human MEKK2 PB1 domain; Q9Y2U5; bead flow cytometry, Alexa488-MEK5 binding to MEKK2 WT; actives lie on both sides; binding response (% of control), % at 10 µM; 1.1% of 290,000 active; AID 1531; in the data active means binding response below about 67% or above about 130%
ABCG2 block: inhibitors of human ABCG2 transporter, ABCB1 counter-screen; IgMXP3 cells, JC-1 efflux, flow cytometry; inhibition, % at 6.6 µM; 0.1% of 190,000 active; AID 1325;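 active means inhibition above 80%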;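 further: 0% = DMSO and 100% = nicardipine control wells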
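Times: 10 min at 25 °C | Test system: Two drug-resistant human cell lines, ABCG2 and ABCB1 | Quantity: 3 million cells/mL final, two lines in 1:1 ratio | Signal: Flow cytometry, 530 nm JC-1 signal | Dosing: Compound at 6.6 µM | Controls: Nicardipine and DMSO wells | Reagent: JC-1 as fluorescent efflux pump substrate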
MEKK2wt confirm: raises or lowers MEK5 binding to wildtype human MEKK2, retest; binding response (% of control), % at 10 µM; shares compounds with MEKK3 PB1 HTS; bead flow cytometry, Alexa488-MEK5 binding to MEKK2 WT; actives lie on both sides; AID 1892; 2.4% of 5,900 active; in the data active means binding response below about 16% or above about 210%; inactive means in between
MEKK2mut-MEK5: signal of MEK5 binding to mutant human MEKK2, retest. shares compounds with MEKK3 PB1 HTS. 2% of 5,900 active. percent response, % at 10 µM. bead flow cytometry, Alexa488-MEK5 binding to MEKK2 mutant; in the data active means percent response mostly above about 71%, no sharp cut-off; inactive means mostly below about 38%;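 further: higher means compound restores mutant binding toward wildtype level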
MEKK3 confirm: MEKK3-MEK5 PB1 inhibition, single concentration confirmation. 1.8% of 5,900 active. AID 1894. binding response (% of control), % at 10 µM. shares compounds with MEKK3 PB1 HTS. bead flow cytometry, Alexa488-MEK5 binding to MEKK3; active compounds read low;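 active means binding response below 72% of control, or above a set upper limit, though filed actives all read lower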;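 further: 100% = DMSO only wells and 0% = binding blocked by excess unlabeled MEK5; lower values mean stronger disruption of MEK5 binding to MEKK3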
Numbers without * were called inactive; x = no result given; [ ] = another dose, or the depositor's remark. Compounds with a hit are over-represented: about 2.3% of the library has one in this group of screens.

SMILES | ABCB1 block | MEKK3 PB1 HTS | MEKK2 mut-MEK5 | MEKK2wt PB1 HTS | ABCG2 block | MEKK2wt confirm | MEKK2mut-MEK5 | MEKK3 confirm
CCCOC(=O)CC1C(=O)NCCN1C(=O)OC(C)(C)C (configuration not stated) | 0.3 | 39.0*[inhibitor] | -18.0 | 48.0 | -0.3 | 103.0 | -1.0 | 102.0
C#CCOc1ccc2c3c(c(=O)oc2c1)CCCC3 | x | 104.0 | 1.0 | 104.0 | x | x | x | x
Fc1cccc2sc(Nc3nc4c(F)cccc4s3)nc12 | -0.5 | 102.0 | -2.0 | 103.0 | -0.1 | x | x | x
Cc1cc(C(=O)Nc2ccccc2)oc(=O)c1 | x | 49.0*[inhibitor] | -25.0 | 66.0 | x | 99.0 | -7.0 | 91.0
CC(NC(=O)NC1CCCCC1)C(c1cccs1)N1CCN(Cc2ccccc2)CC1 (configuration not stated) | 10.3 | 99.0 | -3.0 | 99.0 | 1.1 | x | x | x
Cc1nnc(C)n1N | -0.2 | 101.0 | -4.0 | -3.0*[inhibitor] | -1.8 | 94.0 | -19.0 | 93.0
CN(Cc1ccccc1)C(=O)CCC1CCN(S(C)(=O)=O)CC1 | x | 102.0 | 1.0 | 103.0 | x | x | x | x
CCc1ccc(NC(=O)C(C)OC(=O)CC(NC(C)=O)c2ccccc2)cc1 (configuration not stated) | x | 104.0 | 2.0 | 106.0 | x | x | x | x
COc1ccc2cc1Oc1ccc(cc1)CC1c3c(cc(OC)c4c3Oc3cc5c(cc3O4)CCNC5C2)CCN1C (configuration not stated) | x | 75.0 | 30.0* | 186.0* | x | 174.0 | 50.0 | 107.0
Cc1ccsc1/C=C(\C#N)C(=O)NCc1cccnc1 | 1.0 | 104.0 | 2.0 | 107.0 | 11.1 | x | x | x
CC1CC2(C)Oc3ccccc3CC2C(C)C1CNCCCN(C)C (configuration not stated) | -0.5 | 103.0 | 21.0 | 139.0* | 0.3 | 113.0 | 4.0 | 95.0
CC(NC(=S)NCCc1ccccc1)C(c1cccs1)N1CCN(Cc2ccccc2)CC1 (configuration not stated) | 12.6 | 81.0 | 14.0 | 138.0* | 7.8 | 148.0 | 35.0 | 113.0
CCNC(=O)NC(=O)C(C)On1nnc2ccc(S(=O)(=O)N(CC)CC)cc21 (configuration not stated) | -1.8 | 150.0* | 1.0 | 106.0 | -13.3 | 98.0 | 2.0 | 101.0
O=C(Cn1c(O)c(/C=C2\C=Nc3ccccc32)sc1=O)N1CCOCC1 | 1.2 | 99.0 | 0.0 | 99.0 | 10.7 | x | x | x
O=C(Nc1ccc(Cl)c(-c2nc3ccccc3[nH]2)c1)c1ccc2c(c1)OCO2 | -0.3 | 91.0 | -3.0 | 89.0 | -8.4 | x | x | x
Cc1cc(C)cc(OCC(=O)NNC(=S)NC(=O)C2CC2)c1 | x | 98.0 | 7.0 | 104.0 | x | x | x | x
Cc1ccc(S(=O)(=O)N2CCC(C(=O)NCCc3ccc(S(N)(=O)=O)cc3)CC2)cc1 | -0.3 | 98.0 | 1.0 | 100.0 | -0.2 | x | x | x
CCCCNCC(O)(c1ccc(Cl)cc1)c1ccc(Cl)cc1 | 3.6 | 119.0 | 21.0 | 146.0* | 3.2 | 105.0 | -6.0 | 84.0
CCOc1ccccc1C1C(C(=O)Nc2ccccc2OC)=C(C)Nc2nnnn21 (configuration not stated) | 0.8 | 113.0 | 26.0* | 111.0 | 3.2 | 101.0 | 4.0 | 100.0
O=C(COC(=O)CCc1ccccc1)Nc1ccc(F)cc1Cl | x | 93.0 | -6.0 | 91.0 | x | x | x | x
COc1ccc(C2/C=C\CN(C(=O)NC34CC5CC(CC(C5)C3)C4)CC(=O)N2Cc2ccc(F)cc2)cc1 (configuration not stated) | x | 123.0 | 2.0 | 147.0* | x | 96.0 | -1.0 | 102.0
CCCCNC(=S)NC(=O)c1ccccc1Br | 0.1 | 154.0* | 1.0 | 111.0 | 0.8 | 98.0 | -1.0 | 102.0
CC(C)C(NC(=O)c1c(F)cccc1F)C(=O)NC1CC(C)(C)NC(C)(C)C1 (configuration not stated) | x | 100.0 | 0.0 | 99.0 | x | x | x | x
CCOC(=O)C(NC(=O)c1ccccc1Cl)(Nc1ccc(C(F)(F)F)cc1)C(F)(F)F (configuration not stated) | 3.3 | 151.0* | 3.0 | 106.0 | 2.5 | 101.0 | -3.0 | 101.0
Cc1c(Cc2ccc3c(c2)OCO3)sc(NC(=O)c2ccccc2)c1C(N)=O | -0.2 | 75.0*[inhibitor] | -7.0 | 81.0 | 0.3 | 97.0 | -1.0 | 100.0
CN1CCS/C1=C/C=C1/SC(=S)N(Cc2ccccc2)C1=O | 5.4 | 95.0 | -2.0 | 69.0 | 15.0 | x | x | x
